Data from ChEMBL document CHEMBL1124242, “Renin inhibitors. Dipeptide analogues of angiotensinogen utilizing a dihydroxyethylene transition-state mimic at the scissile bond to impart greater inhibitory potency” (J Med Chem, 1988).
Values belong to the molecule of their own block, whether it stands above or below them. Where a SMILES comes first, the peptide text is derived from it. [ ]: non-standard residue; d: D form. The star is where a group is joined. Leu(ol) = CC(C)C[C@H](N)CO; Boc = CC(C)(C)OC(=O)*

Legend:
Renin [1] = biological target: T1, Renin (Homo sapiens, UniProt P00797); assay: In vitro inhibitory activity was tested against purified human renal renin
T1 sequence (P00797 whole entry): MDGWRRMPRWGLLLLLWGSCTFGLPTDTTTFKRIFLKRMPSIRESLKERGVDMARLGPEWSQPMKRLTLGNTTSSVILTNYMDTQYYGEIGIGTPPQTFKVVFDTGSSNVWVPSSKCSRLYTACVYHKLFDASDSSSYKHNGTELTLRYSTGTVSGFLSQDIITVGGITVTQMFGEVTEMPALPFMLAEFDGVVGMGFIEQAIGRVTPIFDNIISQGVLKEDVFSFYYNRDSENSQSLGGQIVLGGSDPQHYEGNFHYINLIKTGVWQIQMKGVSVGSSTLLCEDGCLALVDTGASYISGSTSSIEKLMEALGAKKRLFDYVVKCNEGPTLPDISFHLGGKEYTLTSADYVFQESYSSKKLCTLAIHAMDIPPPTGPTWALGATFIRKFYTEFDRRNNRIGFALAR

Pepsin A (Sus scrofa) [2] = biological target: Pepsin A (Sus scrofa) (UniProt P00791); assay: In vitro Inhibitory activity against porcine pepsin at 10e-5 (M)
Sequence of Pepsin A (Sus scrofa) (P00791 whole entry, looked up): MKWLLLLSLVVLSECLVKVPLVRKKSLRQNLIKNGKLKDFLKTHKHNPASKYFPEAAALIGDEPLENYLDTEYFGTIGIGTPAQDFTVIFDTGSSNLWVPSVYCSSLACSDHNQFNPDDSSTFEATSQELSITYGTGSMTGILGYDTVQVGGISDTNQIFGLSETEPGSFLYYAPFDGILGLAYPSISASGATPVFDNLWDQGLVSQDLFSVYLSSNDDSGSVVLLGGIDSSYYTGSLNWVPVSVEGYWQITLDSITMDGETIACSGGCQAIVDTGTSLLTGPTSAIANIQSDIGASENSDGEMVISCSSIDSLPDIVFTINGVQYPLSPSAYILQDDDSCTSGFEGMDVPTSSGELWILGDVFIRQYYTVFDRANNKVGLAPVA

Cathepsin D (Bos taurus) = biological target: T2, Cathepsin D (Bos taurus) (UniProt P80209); assay: In vitro Inhibitory activity against Bovine cathepsin D at 10e-5 (M)
T2 sequence (whole entry): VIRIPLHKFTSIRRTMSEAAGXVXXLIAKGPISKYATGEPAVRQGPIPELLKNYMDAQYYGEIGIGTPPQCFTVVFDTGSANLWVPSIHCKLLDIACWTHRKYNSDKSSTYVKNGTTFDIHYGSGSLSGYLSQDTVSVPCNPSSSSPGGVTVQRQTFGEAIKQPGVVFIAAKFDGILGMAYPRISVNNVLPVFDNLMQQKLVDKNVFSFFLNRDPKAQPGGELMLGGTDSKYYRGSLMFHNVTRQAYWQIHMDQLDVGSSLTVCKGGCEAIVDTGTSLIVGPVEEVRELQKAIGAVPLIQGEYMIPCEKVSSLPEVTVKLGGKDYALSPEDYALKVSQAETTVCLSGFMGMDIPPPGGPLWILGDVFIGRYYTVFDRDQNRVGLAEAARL
How it was run: (§1)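 Assayed against purified porcine pepsin or bovine cathepsin D by a method described previously. Results given as percent inhibition at 10^-5 M.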

Renin (Homo sapiens) [3] = biological target: T3, Renin (Homo sapiens) (UniProt P00797); assay: In vitro Inhibitory activity against Renin at 10e-9 (M)
T3 sequence (whole entry): T1 sequence (P00797 whole entry)
How it was run: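 Purified human renin, procedure as reported earlier. Results given as percent inhibition at 10^-9 M.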

Renin (Homo sapiens) [4] = biological target: T3, Renin (Homo sapiens); assay: In vitro inhibitory activity against renin at 10e-6 (M)
Renin (Homo sapiens) [5] = biological target: T3, Renin (Homo sapiens); assay: In vitro inhibitory activity against renin at 10e-5 M
Renin [6] = biological target: T1, Renin; assay: In vitro inhibitory activity against renin
Pepsin A (Sus scrofa) [7] = biological target: Pepsin A (Sus scrofa) (UniProt P00791); assay: In vitro Inhibitory activity against porcine Pepsin at 10e-5 (M); how it was run: as §1
[8] = biological target: T4, Gastricsin (Homo sapiens) (UniProt P20142); assay: In vitro Inhibitory activity against human Gastricsin at 10e-5 (M)
T4 sequence (whole entry): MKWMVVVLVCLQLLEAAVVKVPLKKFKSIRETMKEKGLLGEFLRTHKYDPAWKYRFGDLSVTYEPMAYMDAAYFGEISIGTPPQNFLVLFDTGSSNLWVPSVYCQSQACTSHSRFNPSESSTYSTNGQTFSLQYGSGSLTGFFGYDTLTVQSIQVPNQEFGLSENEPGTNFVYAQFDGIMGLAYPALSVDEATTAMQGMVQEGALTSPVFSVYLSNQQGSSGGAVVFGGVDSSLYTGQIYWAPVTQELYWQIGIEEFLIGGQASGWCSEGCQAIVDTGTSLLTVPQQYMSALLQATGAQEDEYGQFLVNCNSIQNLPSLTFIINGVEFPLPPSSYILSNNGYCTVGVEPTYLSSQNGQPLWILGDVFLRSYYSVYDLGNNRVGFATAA
How it was run: (§2)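 Human gastricsin and pepsin isolated from gastric juice by IRC-50 ion exchange with pH elution. Hemoglobin substrate; gastricsin run at pH 3.1, pepsin at pH 2.0. After trichloroacetic acid precipitation, supernatant absorbance read at 280 nm. Results given as percent inhibition at 10^-5 M.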

Pepsin A (Homo sapiens) = Pepsin A (Homo sapiens) (UniProt P0DJD9); assay: In vitro inhibitory activity against Human pepsin at 10e-5 M; how it was run: as §2
Sequence of Pepsin A (Homo sapiens) (P0DJD9 whole entry, looked up): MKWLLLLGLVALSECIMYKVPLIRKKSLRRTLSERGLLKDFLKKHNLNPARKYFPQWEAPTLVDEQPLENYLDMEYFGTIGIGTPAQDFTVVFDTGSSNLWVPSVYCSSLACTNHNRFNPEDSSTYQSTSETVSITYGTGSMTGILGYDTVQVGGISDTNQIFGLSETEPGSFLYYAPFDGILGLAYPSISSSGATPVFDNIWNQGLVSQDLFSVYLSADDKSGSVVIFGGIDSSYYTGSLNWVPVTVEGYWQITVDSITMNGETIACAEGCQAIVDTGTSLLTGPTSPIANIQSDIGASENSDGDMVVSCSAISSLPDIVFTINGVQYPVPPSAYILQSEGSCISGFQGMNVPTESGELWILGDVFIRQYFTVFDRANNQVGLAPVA

IC50 (Renin [1]): 2 nM
inhibition (Pepsin A (Sus scrofa) [2]): 42%
inhibition (Cathepsin D (Bos taurus)): 87%
inhibition (Renin (Homo sapiens) [3]): 29%
SMILES: CCOC(=O)N[C@@H](CC(C)C)C(=O)N[C@@H](CC(C)C)C(=O)N[C@@H](CC1CCCCC1)[C@@H](O)[C@@H](O)CC(C)C

inhibition (Renin (Homo sapiens) [4]): 52%
SMILES: CC(C)C[C@H](NC(=O)[C@H](Cc1c[nH]cn1)NC(=O)[C@H](Cc1cccc2ccccc12)NC(=O)OCc1ccccc1)[C@@H](O)CO

inhibition (Renin (Homo sapiens) [5]): 49%
SMILES: CC(C)C[C@@H](C=O)NC(=O)[C@H](C)NC(=O)[C@H](Cc1ccccc1)NC(=O)OC(C)(C)C (Boc-Phe-Ala-Leu-aldehyde)

inhibition (Renin (Homo sapiens) [4]): 63%
IC50 (Renin [6]): 6400 nM
SMILES: CC(C)C[C@H](NC(=O)[C@H](Cc1c[nH]cn1)NC(=O)[C@H](Cc1cccc2ccccc12)NC(=O)OCc1ccccc1)[C@@H](O)CCO

IC50 (Renin [1]): 1 nM
SMILES: CC(C)COC(=O)N[C@@H](Cc1ccccc1)C(=O)N[C@@H](Cc1c[nH]cn1)C(=O)N[C@@H](CC1CCCCC1)[C@@H](O)[C@@H](O)CC(C)C

IC50 (Renin [1]): 11 nM
SMILES: CC(C)C[C@H](NC(=O)[C@H](Cc1c[nH]cn1)NC(=O)[C@H](Cc1ccccc1)NC(=O)OC(C)(C)C)[C@@H](O)[C@@H](O)CC(C)C

IC50 (Renin [1]): 1 nM
SMILES: CCOC(=O)N[C@@H](Cc1ccccc1)C(=O)N[C@@H](Cc1ccccc1)C(=O)N[C@@H](CC1CCCCC1)[C@@H](O)[C@@H](O)CC(C)C

inhibition (Cathepsin D (Bos taurus)): 0%
inhibition (Pepsin A (Sus scrofa) [7]): 0%
SMILES: CC(C)C[C@H](O)[C@H](O)[C@H](CC1CCCCC1)NC(=O)[C@H](Cc1c[nH]cn1)NC(=O)[C@H](Cc1cccc2ccccc12)NC(=O)OC(C)(C)C

IC50 (Renin [1]): 0.3 nM
SMILES: CC(C)CN[C@@H](Cc1ccccc1)C(=O)N[C@@H](Cc1c[nH]cn1)C(=O)N[C@@H](CC1CCCCC1)[C@@H](O)[C@@H](O)CC(C)C

inhibition [8]: 0%
inhibition (Cathepsin D (Bos taurus)): 0%
inhibition (Pepsin A (Sus scrofa) [7]): 0%
inhibition (Pepsin A (Homo sapiens)): 0%
SMILES: CC(C)C[C@H](O)[C@H](O)[C@H](CC1CCCCC1)NC(=O)[C@H](C)NC(=O)[C@H](Cc1ccccc1)NC(=O)OC(C)(C)C

inhibition (Renin (Homo sapiens) [5]): 65%
IC50 (Renin [6]): 4000 nM
SMILES: CC(C)C[C@H](NC(=O)[C@H](C)NC(=O)[C@H](Cc1ccccc1)NC(=O)OC(C)(C)C)[C@@H](O)CO

IC50 (Renin [1]): 0.5 nM
SMILES: CCOC(=O)N[C@@H](Cc1ccccc1)C(=O)N[C@@H](Cc1c[nH]cn1)C(=O)N[C@@H](CC1CCCCC1)[C@@H](O)[C@@H](O)CC

inhibition (Renin (Homo sapiens) [5]): 73%
IC50 (Renin [6]): 4000 nM
SMILES: C[C@H](NC(=O)[C@H](Cc1ccccc1)NC(=O)OC(C)(C)C)C(=O)N[C@H](CO)CC1CCCCC1

IC50 (Renin [1]): 1.1 nM
SMILES: CCOC(=O)N[C@@H](Cc1ccccc1)C(=O)N[C@@H](CC(C)C)C(=O)N[C@@H](CC1CCCCC1)[C@@H](O)[C@@H](O)CC

inhibition [8]: 0%
inhibition (Cathepsin D (Bos taurus)): 0%
inhibition (Pepsin A (Sus scrofa) [7]): 0%
inhibition (Pepsin A (Homo sapiens)): 0%
SMILES: CC(C)C[C@H](NC(=O)OC(C)(C)C)C(=O)N[C@@H](Cc1c[nH]cn1)C(=O)N[C@@H](CC1CCCCC1)[C@@H](O)[C@@H](O)CC(C)C

inhibition (Renin (Homo sapiens) [5]): 9%
SMILES: CC(C)C[C@@H](CO)NC(=O)[C@H](C)NC(=O)[C@H](Cc1ccccc1)NC(=O)OC(C)(C)C (Boc-Phe-Ala-[Leu(ol)])

IC50 (Renin [1]): 0.6 nM
SMILES: CC[C@H](O)[C@H](O)[C@H](CC1CCCCC1)NC(=O)[C@H](Cc1c[nH]cn1)NC(=O)[C@H](Cc1ccccc1)NC(=O)OC(C)(C)C

SMILES: CC(C)C[C@H](O)[C@H](O)[C@H](CC1CCCCC1)NC(=O)[C@H](Cc1c[nH]cn1)NC(=O)[C@H](Cc1ccccc1)NC(=O)OC(C)(C)C
IC50 (Renin [1]): 35 nM
inhibition [8]: 0%
inhibition (Cathepsin D (Bos taurus)): 0%
inhibition (Renin (Homo sapiens) [3]): 33%
inhibition (Pepsin A (Sus scrofa) [7]): 0%
inhibition (Pepsin A (Homo sapiens)): 0%

IC50 (Renin [1]): 0.2 nM
SMILES: CCOC(=O)N[C@@H](Cc1ccc(OC)cc1)C(=O)N[C@@H](CC(C)C)C(=O)N[C@@H](CC1CCCCC1)[C@@H](O)[C@@H](O)CC(C)C

IC50 (Renin [1]): 0.3 nM
inhibition [8]: 7%
inhibition (Cathepsin D (Bos taurus)): 23%
inhibition (Renin (Homo sapiens) [3]): 71%
inhibition (Pepsin A (Sus scrofa) [7]): 32%
inhibition (Pepsin A (Homo sapiens)): 11%
SMILES: CCOC(=O)N[C@@H](Cc1ccccc1)C(=O)N[C@@H](CC(C)C)C(=O)N[C@@H](CC1CCCCC1)[C@@H](O)[C@@H](O)CC(C)C
